# Experimental data collected from several papers.
# Protocols differ between the studies behind these lines.
# MC1R: Melanocyte-stimulating hormone receptor (MC1R, Homo sapiens, UniProt Q01726)
# TAOK1: Serine/threonine-protein kinase TAO1 (TAOK1, Homo sapiens, UniProt Q7L7X3)
# TYK2 JH1: Non-receptor tyrosine-protein kinase TYK2, JH1 (TYK2, Homo sapiens, UniProt P29597)
Compound,target,assay,system,conditions,quantity,value
C#Cc1cc(-c2cc(Nc3nc(N[C@@H](C)c4ccc(F)cn4)ncc3Cl)n[nH]2)ccc1C=O,"Ribosomal protein S6 kinase alpha-2 (RPS6KA2, Homo sapiens, UniProt Q15349)","enzyme activity, inhibitor",,0.2 µM,inhibition,39%
NC/C(=C\F)COc1cccc(Cn2c(=S)[nH]c(=O)c3[nH]cnc32)c1,"Neuropeptide Y receptor type 1 (NPY1R, Homo sapiens, UniProt P25929)","ligand displacement, radioligand",,10 µM,inhibition,< 50%
Cc1cc(O)c(-c2ccc([C@@H](C)CN(C)C)cc2)c2c1[nH]c(=O)c1sccc12,"Cyclin-dependent kinase 6 (CDK6, Homo sapiens, UniProt Q00534)","enzyme activity, inhibitor",,0.1 µM,inhibition,1.19%
CCCC[C@H](NC(C)=O)C(=O)N[C@H]1CC(=O)NCCCC[C@@H](C(=O)N2CCC[C@@H]2C(=O)N[C@@H](C(=O)N2CCC[C@@H]2C(N)=O)C(C)C)NC(=O)[C@H](Cc2c[nH]c3ccccc23)NC(=O)[C@H](CCCNC(=N)N)NC(=O)[C@@H](Cc2ccccc2)NC(=O)[C@@H]2CCCN2C1=O,MC1R,"cAMP, agonist",,,Emax,102%
CNS(=O)(=O)c1ccc(Nc2ncc(C(F)(F)F)c(N3CCC[C@](C)(O)C3)n2)c(C)c1,TAOK1,"binding, competition with immobilised ligand",,1 µM,remaining binding,5.3%
CCCCC(=O)Nc1ccc(-c2ccc3ncn(CCC)c(=O)c3c2)cn1,"Proto-oncogene tyrosine-protein kinase ROS (ROS1, Homo sapiens, UniProt P08922)","binding, competition with immobilised ligand",,0.5 µM,remaining binding,89%
CC(=O)N[C@H](CCCNC(=N)N)C(=O)N[C@H]1CSSC[C@@H](C(N)=O)NC(=O)[C@H](Cc2c[nH]c3ccccc23)NC(=O)[C@H](CCCNC(=N)N)NC(=O)[C@@H](Cc2ccccc2)NC(=O)[C@H](Cc2c[nH]cn2)NC(=O)[C@H](CCC(=O)O)NC1=O,"Melanocortin receptor 3 (MC3R, Homo sapiens, UniProt P41968)","cAMP, agonist",CHO-K1,,Emax,91%
COc1ccc2oc(-c3ccc4nc(N)oc4c3)c/c(=N\c3ccccc3NC(=O)CCN)c2c1,"Epidermal growth factor receptor (EGFR, Homo sapiens, UniProt P00533, L858R)",binding,,1 µM,remaining binding,92%
C[C@]1(O)CCCN(c2nc(Nc3ccc(S(=O)(=O)N[C@H]4CC[C@H](CN5CCN(c6ccc(C7CCC(=O)NC7=O)cc6F)CC5)CC4)cc3F)ncc2C(F)(F)F)C1 (some centres unmarked),TAOK1,"binding, competition with immobilised ligand",,1 µM,remaining binding,63%
Cc1cc2c(C(N)=O)c(N)n(-c3c(C)ccc(O)c3C)c2nc1C,"Serine/threonine-protein kinase B-raf (BRAF, Homo sapiens, UniProt P15056)","enzyme activity, inhibitor, ADP detection",,10 µM,inhibition,100%
CCCC[C@H](NC(C)=O)C(=O)N[C@@H](C)C(=O)N[C@@H](Cc1c[nH]cn1)C(=O)N[C@@H](Cc1ccccc1)C(=O)N[C@@H](CCCNC(=N)N)C(=O)N[C@H](Cc1c[nH]c2ccccc12)C(=O)N[C@@H](CC(=O)O)C(=O)N[C@@H](CCCNC(=N)N)C(=O)N[C@@H](Cc1ccccc1)C(=O)N[C@@H](C(=O)N1CCC[C@@H]1C(N)=O)C(C)C,MC1R,"cAMP, agonist",,,Emax,100%
N#Cc1ccc(NC(=O)Nc2ccccc2)cc1,TYK2 JH1,"cell-free assay, competition with immobilised ligand",,25 µM,remaining binding,99%
CCN1/C(=C/C(C)=O)Sc2ccc(F)cc21,"Type-1 angiotensin II receptor (AGTR1, Homo sapiens, UniProt P30556)","ligand displacement, radioligand",,10 µM,inhibition,0%
C1=C/COCc2cc(ccc2OCCN2CCCC2)Nc2nccc(n2)-c2cccc(c2)COC/1,TYK2 JH1,cell-free assay,,0.1 µM,remaining signal,52%
